Measured values taken from ChEMBL document CHEMBL1156577, “Moromycins A and B, isolation and structure elucidation of C-glycosylangucycline-type antibiotics from Streptomyces sp. KY002” (2008).
In brackets after ≈: the same amount, converted by molar mass.

Assays:
L1210 = assay: Cytotoxicity against cultured mouse L1210 cells
MCF7 = assay: Cytotoxicity against human MCF7 cells after 48 hrs by SRB assay; assay type: functional; conditions: MCF7, 48 h; for CC50: read-out: LC50 (the source's name)
How it was run: (§1)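 In vitro: human lung H-460 and human breast MCF-7 cell lines exposed to drugs for 48 h. Growth read by sulforhodamine B (SRB) staining.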

NCI-H460 = assay: Cytotoxicity against human H460 cells after 48 hrs by SRB assay; assay type: functional; conditions: NCI-H460, 48 h; for CC50: read-out: LC50 (the source's name)
How it was run: as §1

SMILES | ID50 (L1210) [µg/mL] | GI50 (MCF7) [µM] | TGI (MCF7) [µM] | CC50 (MCF7) [µM] | GI50 (NCI-H460) [µM] | TGI (NCI-H460) [µM] | CC50 (NCI-H460) [µM]
CC[C@@]1(O)C[C@H](O[C@H]2C[C@H](N(C)C)[C@H](O[C@H]3C[C@H](O)[C@H](O[C@H]4CCC(=O)[C@H](C)O4)[C@H](C)O3)[C@H](C)O2)c2c(cc3c(c2O)C(=O)c2c(O)cccc2C3=O)[C@H]1C(=O)OC [ACLARUBICIN] | 0.12 (≈ 0.148 µM) |  |  |  |  |  | 
CC[C@@]1(O)C[C@H](O[C@H]2C[C@H](N(C)C)[C@H](O[C@H]3C[C@@H]4O[C@H]5CC(=O)[C@@H](C)O[C@H]5O[C@@H]4[C@H](C)O3)[C@H](C)O2)c2c(cc3c(c2O)C(=O)c2c(O)cccc2C3=O)[C@H]1C(=O)OC [ACLACINOMYCIN B] | 0.24 (≈ 0.296 µM) |  |  |  |  |  | 
C[C@@H]1O[C@@H](O[C@H]2CC[C@H](O[C@@]3(C)CC(=O)c4c(ccc5c4C(=O)c4ccc([C@H]6C[C@H]7O[C@H]8CC(=O)[C@H](C)O[C@H]8O[C@@H]7[C@@H](C)O6)c(O)c4C5=O)C3)O[C@H]2C)C=CC1=O [MOROMYCIN A] |  | 25.1 | 38.9 | 55 | 18.7 | 51.2 | 69.1
C[C@@H]1O[C@@H](O[C@H]2CC[C@H](O[C@@]3(C)CC(=O)[C@]4(O)C5=C(C=C[C@]4(O)C3)C(=O)c3c(ccc([C@H]4C[C@H]6O[C@H]7CC(=O)[C@H](C)O[C@H]7O[C@@H]6[C@@H](C)O4)c3O)C5=O)O[C@H]2C)C=CC1=O [SAQUAYAMYCIN B] |  | 15.2 | 21.3 | 28.1 | 12.2 | 26.5 | 34.3
C[C@@H]1O[C@H]2O[C@@H]3[C@@H](C)O[C@@H](c4ccc5c(c4O)C(=O)c4ccc6c(c4C5=O)C(=O)C[C@](C)(O)C6)C[C@H]3O[C@H]2CC1=O [MOROMYCIN B] |  | 5.6 | 9.2 | 16.3 | 4.1 | 14.1 | 52.3
